From ChEMBL document CHEMBL4028909, “Discovery of an Orally Bioavailable Benzofuran Analogue That Serves as a β-Amyloid Aggregation Inhibitor for the Potential Treatment of Alzheimer's Disease” (J Med Chem, 2018)
pIC50: −log10 of the molar value.

Legend:
[1] = AUC (infinity) in mouse at 30 mg/kg, po; assay type: ADME, organism-based; set-up: dose 30 mg/kg, time infinity, route oral; conditions: in vivo
How it was run: (§1)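 Mice received a single dose of 3 mg/kg i.v. or 3, 10 or 30 mg/kg orally. Plasma concentration-time profiles were analysed for AUC from zero to infinity and to the last measured time (hr*ng/mL), Cmax (ng/mL, C0 after i.v.), Tmax and terminal half-life (hr), and oral bioavailability (%).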

[2] = Half-life in po dosed monkey; conditions: rhesus monkey, in vivo
[3] = Cmax in mouse at 3 mg/kg, po; assay type: ADME, organism-based; set-up: dose 3 mg/kg, route oral; conditions: in vivo; how it was run: as §1
[4] = Tmax in mouse at 30 mg/kg, po; assay type: ADME, organism-based; conditions: in vivo
How it was run: (§2)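 Mouse pharmacokinetics: single i.v. dose of 3 mg/kg, or oral doses of 3, 10 and 30 mg/kg. Plasma concentration–time curves gave T1/2 (terminal, hr), Tmax (hr), Cmax, AUC and bioavailability (%).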

Mus musculus [5] = test: Reversal of cognitive deficit in amyloid beta (1 to 42)-treated Alzheimer's disease ICR mouse model assessed as increase in step-through latency time administered orally for 3 consecutive days by passive avoidance test; assay type: functional
How it was run: (§3)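 Acute AD model: preformed Aβ aggregates injected into the brains of normal mice. Compound given orally for three consecutive days, then step-through passive avoidance was tested by a standard protocol. Read-out is step-through latency (sec), compared against control and vehicle groups.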

[6] = Tmax in mouse at 10 mg/kg, po; assay type: ADME, organism-based; conditions: in vivo; how it was run: as §2
Cytochrome P450 2A6 = target: T1, Cytochrome P450 2A6 (Homo sapiens, UniProt P11509); test: Inhibition of CYP2A6 in human liver microsomes preincubated for 5 mins followed by addition of NADPH generating system measured after 20 mins by LC-MS/MS analysis; assay type: ADME
T1 sequence (P11509 whole entry): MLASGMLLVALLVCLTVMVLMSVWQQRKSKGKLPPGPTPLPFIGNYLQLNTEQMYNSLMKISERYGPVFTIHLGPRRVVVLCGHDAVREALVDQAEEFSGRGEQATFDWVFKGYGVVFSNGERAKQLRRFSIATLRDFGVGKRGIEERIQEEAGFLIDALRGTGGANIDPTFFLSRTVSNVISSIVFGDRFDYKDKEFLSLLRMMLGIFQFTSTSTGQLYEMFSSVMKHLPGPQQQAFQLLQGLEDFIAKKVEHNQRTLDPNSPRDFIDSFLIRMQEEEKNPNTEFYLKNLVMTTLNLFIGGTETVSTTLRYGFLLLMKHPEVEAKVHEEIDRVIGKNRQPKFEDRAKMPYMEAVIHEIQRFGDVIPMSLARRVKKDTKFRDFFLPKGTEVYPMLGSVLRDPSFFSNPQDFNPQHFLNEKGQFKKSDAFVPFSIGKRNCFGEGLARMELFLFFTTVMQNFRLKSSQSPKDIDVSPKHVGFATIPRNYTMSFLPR
How it was run: (§4)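 Inhibition of each CYP isozyme (1A2, 2A6, 2C8, 2C9, 2C19, 2D6, 3A4) was measured in human liver microsomes. IC50 values were reported in μM.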

Cytochrome P450 3A4 = Cytochrome P450 3A4 (Homo sapiens, UniProt P08684); test: Inhibition of CYP3A4 in human liver microsomes preincubated for 5 mins followed by addition of NADPH generating system measured after 20 mins by LC-MS/MS analysis; assay type: ADME; how it was run: as §4
Sequence of Cytochrome P450 3A4 (P08684 whole entry): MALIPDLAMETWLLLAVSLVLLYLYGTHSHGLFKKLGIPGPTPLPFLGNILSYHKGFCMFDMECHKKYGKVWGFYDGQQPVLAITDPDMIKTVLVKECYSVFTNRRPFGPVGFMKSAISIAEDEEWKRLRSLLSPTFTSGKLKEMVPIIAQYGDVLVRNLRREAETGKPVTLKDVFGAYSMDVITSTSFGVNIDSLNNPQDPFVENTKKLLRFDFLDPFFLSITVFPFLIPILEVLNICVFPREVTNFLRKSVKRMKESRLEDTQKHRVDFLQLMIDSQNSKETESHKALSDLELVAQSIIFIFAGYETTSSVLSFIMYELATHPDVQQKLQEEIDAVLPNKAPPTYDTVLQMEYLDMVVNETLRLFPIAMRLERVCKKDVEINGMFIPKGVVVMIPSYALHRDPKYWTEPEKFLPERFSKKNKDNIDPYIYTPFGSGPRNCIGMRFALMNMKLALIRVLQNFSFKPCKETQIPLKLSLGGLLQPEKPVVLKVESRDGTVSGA

[7] = AUClast in mouse at 3 mg/kg, iv; assay type: ADME, organism-based; set-up: dose 3 mg/kg, time 0 - last, route intravenous; conditions: in vivo; how it was run: as §1
Cytochrome P450 2C19 = Cytochrome P450 2C19 (Homo sapiens, UniProt P33261); test: Inhibition of CYP2C19 in human liver microsomes preincubated for 5 mins followed by addition of NADPH generating system measured after 20 mins by LC-MS/MS analysis; assay type: ADME; how it was run: as §4
Sequence of Cytochrome P450 2C19 (P33261 whole entry): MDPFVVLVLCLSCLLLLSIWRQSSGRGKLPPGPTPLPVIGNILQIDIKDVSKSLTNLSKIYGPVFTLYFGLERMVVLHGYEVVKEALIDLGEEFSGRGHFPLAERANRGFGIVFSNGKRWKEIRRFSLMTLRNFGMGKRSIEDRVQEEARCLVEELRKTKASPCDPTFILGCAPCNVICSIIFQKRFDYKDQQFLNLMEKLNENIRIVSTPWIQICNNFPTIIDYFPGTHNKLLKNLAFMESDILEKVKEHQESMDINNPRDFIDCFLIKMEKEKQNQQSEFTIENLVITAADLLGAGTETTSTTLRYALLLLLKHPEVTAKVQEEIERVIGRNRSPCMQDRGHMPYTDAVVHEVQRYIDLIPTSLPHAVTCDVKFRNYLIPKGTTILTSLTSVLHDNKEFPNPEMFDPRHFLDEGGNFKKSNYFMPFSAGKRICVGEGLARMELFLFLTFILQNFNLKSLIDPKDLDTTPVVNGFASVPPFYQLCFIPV

Mus musculus [8] = test: Antiamyloidogenic activity in double APP/PS1 transgenic Alzheimer's disease mouse model assessed as amyloid beta (1 to 42) levels in brain at 100 mg/kg, po qd administered for 8 weeks by sandwich ELISA relative to control; assay type: functional
How it was run: (§5)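 APP/PS1 mice, 29 weeks old, were dosed orally once daily for eight weeks at 30 or 100 mg/kg, with a vehicle group. Brain tissue was homogenized and amyloid fibrils were solubilized to monomers. Aβ1-40 and Aβ1-42 were then quantified by immunoassay with antibodies specific to monomeric Aβ.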

[9] = AUC (infinity) in mouse at 10 mg/kg, po; assay type: ADME, organism-based; set-up: dose 10 mg/kg, time infinity, route oral; conditions: in vivo; how it was run: as §1
[10] = Clearance in iv dosed monkey; assay type: ADME, organism-based, Macaca mulatta; conditions: rhesus monkey, in vivo
Mus musculus [11] = test: Volume of distribution at steady state in po ICR mouse; assay type: ADME, organism-based; conditions: in vivo
[12] = Half-life in po dosed ICR mouse; conditions: in vivo
[13] = Ratio of AUC in ICR mouse brain to AUC in ICR mouse plasma at 10 mg/kg, po measured at 3 hrs; assay type: ADME, organism-based; conditions: read-out: Ratio AUC
How it was run: (§6)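 ICR mice (n=3) given a single oral dose of 10 mg/kg. Brain and plasma were sampled over nine hours, at 0.333, 1, 3, 6 and 9 h. Kp was calculated as AUC_brain/AUC_plasma.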

[14] = Half-life in po dosed rat; conditions: in vivo
[15] = Oral bioavailability in ICR mouse; assay type: ADME, organism-based; conditions: in vivo
[16] = AUC in po dosed monkey; assay type: ADME, organism-based, Macaca mulatta; conditions: rhesus monkey, in vivo
[17] = Tmax in mouse at 3 mg/kg, po; assay type: ADME, organism-based; conditions: in vivo; how it was run: as §2
[18] = AUC in po dosed dog; assay type: ADME, organism-based, Canis lupus familiaris; conditions: in vivo
[19] = AUC in po dosed rat; assay type: ADME, organism-based; conditions: in vivo
Mus musculus [20] = test: Antiamyloidogenic activity in po dosed double APP/PS1 transgenic Alzheimer's disease mouse model assessed as decrease in amyloid beta (1 to 42) levels in brain administered as qd for 8 weeks by sandwich ELISA; assay type: functional, organism-based; how it was run: as §5
[21] = Oral bioavailability in rat; assay type: ADME, organism-based; conditions: in vivo
[22] = Initial concentration in mouse at 3 mg/kg, iv; assay type: ADME, organism-based; conditions: in vivo; how it was run: as §1
Mus musculus [23] = test: Reversal of cognitive deficit in amyloid beta (1 to 42)-treated Alzheimer's disease ICR mouse model assessed as step-through latency time at 10 mg/kg, po administered for 3 consecutive days by passive avoidance test; assay type: functional; how it was run: as §3
Mus musculus [24] = test: Reversal of cognitive deficit in amyloid beta (1 to 42)-treated Alzheimer's disease ICR mouse model assessed as increase in spatial memory function administered orally for 3 consecutive days by Y maze test; assay type: functional
How it was run: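 Acute AD model: preformed Aβ aggregates injected directly into the brains of normal mice to induce acute neurotoxicity. Compound given orally for three consecutive days, then the Y-maze was run. Read-out is percentage of spontaneous alternation, compared against normal and vehicle-treated mice.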

[25] = Cmax in mouse at 10 mg/kg, po; assay type: ADME, organism-based; set-up: dose 10 mg/kg, route oral; conditions: in vivo; how it was run: as §1
[26] = Cmax in mouse at 30 mg/kg, po; assay type: ADME, organism-based; set-up: dose 30 mg/kg, route oral; conditions: in vivo; how it was run: as §1
[27] = Ratio of AUC in ICR mouse brain to AUC in ICR mouse plasma at 10 mg/kg, po measured at 9 hrs; assay type: ADME, organism-based; conditions: read-out: Ratio AUC; how it was run: as §6
[28] = Half life in po ICR mouse; assay type: ADME, organism-based; conditions: in vivo
[29] = Cmax in po dosed rat; assay type: ADME, organism-based; set-up: route oral; conditions: in vivo
[30] = AUC (infinity) in mouse at 3 mg/kg, po; assay type: ADME, organism-based; set-up: dose 3 mg/kg, time infinity, route oral; conditions: in vivo; how it was run: as §1
[31] = Terminal half life in mouse at 30 mg/kg, po; assay type: ADME, organism-based; conditions: in vivo, read-out: beta t1/2 (converted); how it was run: as §2
Rattus norvegicus = test: Volume of distribution at steady state in po dosed rat; assay type: ADME, organism-based; conditions: in vivo
[32] = AUClast in mouse at 10 mg/kg, po; assay type: ADME, organism-based; set-up: dose 10 mg/kg, route oral, time 0 - last; conditions: in vivo; how it was run: as §1

COCCCc1ccc2oc(-c3ccc(OC)c(OC)c3)cc2c1 showed an AUC(0-inf) [1] of 10500 ng·h/mL, a t1/2 [2] of 12.9 h and a Cmax [3] of 102 ng/mL. The Tmax [4] was 3 h, the Activity (Mus musculus [5]) was “Dose-dependent effect” and the ED50 (Mus musculus [5]; po) was 0.19 mg/kg. It also gave a Tmax [6] of 0.7 h, a pIC50 (Cytochrome P450 2A6) of under 4.30 and a pIC50 (Cytochrome P450 3A4) of under 4.30. It also gave an AUC(0-t) [7] of 1300 ng·h/mL, a pIC50 (Cytochrome P450 2C19) of under 4.30 and an Activity (Mus musculus [8]) of 70%. It also gave an AUC(0-inf) [9] of 2290 ng·h/mL, a clearance [10] of 7 mL/min/kg and a Vdss (Mus musculus [11]) of 2.5 L/kg. The t1/2 [12] was 5.87 h, the Kp at 3 h [13] was 1.2 and the t1/2 [14] was 3.8 h. It also gave a bioavailability [15] of 83.3%, an AUC [16] of 13700 ng·h/mL and a Tmax [17] of 0.7 h. The AUC [18] was 4190 ng·h/mL, the AUC [19] was 4200 ng·h/mL and the Activity (Mus musculus [20]) was “Dose-dependent effect”. For the same compound, the bioavailability [21] was 51%, the C0 [22] was 4870 ng/mL and the Time (Mus musculus [23]) was 201.2 s. The Activity (Mus musculus [24]) was “Dose-dependent effect”, the ED50 (Mus musculus [24]; po) was 0.18 mg/kg and the Cmax [25] was 660 ng/mL. The Cmax [26] was 1700 ng/mL, the Kp at 9 h [27] was 1.4 and the half-life [28] was 5.87 h. The Cmax [29] was 421 ng/mL, the AUC(0-inf) [30] was 283 ng·h/mL and the half-life [31] was 3.3 h. The Vdss (Rattus norvegicus) was 10 L/kg and the AUC(0-t) [32] was 2240 ng·h/mL.
